From ChEMBL document CHEMBL3272325, “Structure-activity relationships of dimeric Catharanthus alkaloids. 1. Deacetylvinblastine amide (vindesine) sulfate” (J Med Chem, 1978)
Activity calls are given as the source filed them. The calls are words filed in the database; no cut-off is given here.

How the values were obtained:
B16 [1] = assay: Antitumor activity against mouse B16 cells allografted in B6D2F1 mouse assessed as mean survival time at 0.60 mg/kg/day, ip administered on day 1, 5 and 9 (reference value: 20.0 days); format: functional; conditions: route intraperitoneal
Outline: (§1)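 Male B6D2F1 mice implanted ip on day 0 with 0.25 mL of a 20% (w/v) B16 melanoma brei. Alkaloid sulfate salts given ip on days 1, 5, 9 or on days 5, 9, 13, groups of 10, against 30 untreated controls. Read-outs: median survival time with range of individual deaths, and percent increase in life span, with survivors counted on day 56.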

B16 [2] = assay: Antitumor activity against mouse B16 cells allografted in B6D2F1 mouse assessed as mean survival time at 1 mg/kg/day, ip administered on day 1, 5 and 9 (reference value: 20.0 days); format: functional; conditions: route intraperitoneal; outline: as §1
B16 [3] = assay: Antitumor activity against mouse B16 cells allografted in B6D2F1 mouse assessed as mean survival time at 1.67 mg/kg/day, ip administered on day 1, 5 and 9 (reference value: 20.0 days); format: functional; conditions: route intraperitoneal; outline: as §1
P388 [4] = assay: Antitumor activity against mouse P388 cells allografted in mouse assessed as increase in life span at 0.33 mg/kg/day, ip administered from day 1 to day 9 relative to untreated control; format: functional; conditions: route intraperitoneal
Outline: (§2)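 P388 ascites implanted ip in mice, 10 animals per group. Sulfate salts given ip either daily on days 1-9 or as a single dose on day 1. Median life span was calculated using all deaths and survivors. Percent increase in life span was taken over untreated controls. The highest nontoxic dose was noted.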

P388 [5] = assay: Antitumor activity against mouse P388 cells allografted in mouse assessed as increase in life span at 0.22 mg/kg/day, ip administered from day 1 to day 9 relative to untreated control; format: functional; conditions: route intraperitoneal; outline: as §2
P388 [6] = assay: Antitumor activity against mouse P388 cells allografted in mouse assessed as increase in life span at 4 mg/kg/day, ip after 1 day; format: functional; conditions: 24 h, route intraperitoneal; outline: as §2
P388 [7] = assay: Antitumor activity against mouse P388 cells allografted in mouse assessed as increase in life span at 2.7 mg/kg/day, ip after 1 day; format: functional; conditions: 24 h, route intraperitoneal; outline: as §2
P388 [8] = assay: Antitumor activity against mouse P388 cells allografted in mouse assessed as increase in life span at 1.8 mg/kg/day, ip after 1 day; format: functional; conditions: 24 h, route intraperitoneal; outline: as §2
P388 [9] = assay: Antitumor activity against mouse P388 cells allografted in mouse assessed as increase in life span at 1.2 mg/kg/day, ip after 1 day; format: functional; conditions: 24 h, route intraperitoneal; outline: as §2
[10] = Toxicity in ip dosed mouse allografted with mouse p388 cells administered from day 1 to day 9; format: organism-based; conditions: in vivo, read-out: MNTD; outline: as §2
[11] = Toxicity in ip dosed mouse allografted with mouse p388 cells after 1 day; format: organism-based; conditions: in vivo, read-out: MNTD; outline: as §2
B16 [12] = assay: Antitumor activity against mouse B16 cells allografted in B6D2F1 mouse assessed as mean survival time at 0.36 mg/kg/day, ip administered on day 1, 5 and 9 (reference value: 20.0 days); format: functional; conditions: route intraperitoneal; outline: as §1
B16 [13] = assay: Antitumor activity against mouse B16 cells allografted in B6D2F1 mouse assessed as mean survival time at 0.216 mg/kg/day, ip administered on day 1, 5 and 9 (reference value: 20.0 days); format: functional; conditions: route intraperitoneal; outline: as §1
B16 [14] = assay: Antitumor activity against mouse B16 cells allografted in B6D2F1 mouse assessed as increase in life span at 1.67 mg/kg/day, ip administered on day 1, 5 and 9 measured for 56 days relative to untreated control; format: functional; conditions: route intraperitoneal; outline: as §1
B16 [15] = assay: Antitumor activity against mouse B16 cells allografted in B6D2F1 mouse assessed as increase in life span at 1 mg/kg/day, ip administered on day 1, 5 and 9 measured for 56 days relative to untreated control; format: functional; conditions: route intraperitoneal; outline: as §1
B16 [16] = assay: Antitumor activity against mouse B16 cells allografted in B6D2F1 mouse assessed as increase in life span at 0.60 mg/kg/day, ip administered on day 1, 5 and 9 measured for 56 days relative to untreated control; format: functional; conditions: route intraperitoneal; outline: as §1
B16 [17] = assay: Antitumor activity against mouse B16 cells allografted in B6D2F1 mouse assessed as increase in life span at 0.36 mg/kg/day, ip administered on day 1, 5 and 9 measured for 56 days relative to untreated control; format: functional; conditions: route intraperitoneal; outline: as §1
B16 [18] = assay: Antitumor activity against mouse B16 cells allografted in B6D2F1 mouse assessed as increase in life span at 0.216 mg/kg/day, ip administered on day 1, 5 and 9 measured for 56 days relative to untreated control; format: functional; conditions: route intraperitoneal; outline: as §1
B16 [19] = assay: Antitumor activity against mouse B16 cells allografted in B6D2F1 mouse assessed as mean survival time at 1.67 mg/kg/day, ip administered on day 5, 9 and 13 (reference value: 20.0 days); format: functional; conditions: route intraperitoneal; outline: as §1
B16 [20] = assay: Antitumor activity against mouse B16 cells allografted in B6D2F1 mouse assessed as mean survival time at 1 mg/kg/day, ip administered on day 5, 9 and 13 (reference value: 20.0 days); format: functional; conditions: route intraperitoneal; outline: as §1
B16 [21] = assay: Antitumor activity against mouse B16 cells allografted in B6D2F1 mouse assessed as mean survival time at 0.60 mg/kg/day, ip administered on day 5, 9 and 13 (reference value: 20.0 days); format: functional; conditions: route intraperitoneal; outline: as §1
B16 [22] = assay: Antitumor activity against mouse B16 cells allografted in B6D2F1 mouse assessed as mean survival time at 0.36 mg/kg/day, ip administered on day 5, 9 and 13 (reference value: 20.0 days); format: functional; conditions: route intraperitoneal; outline: as §1
B16 [23] = assay: Antitumor activity against mouse B16 cells allografted in B6D2F1 mouse assessed as mean survival time at 0.216 mg/kg/day, ip administered on day 5, 9 and 13 (reference value: 20.0 days); format: functional; conditions: route intraperitoneal; outline: as §1
B16 [24] = assay: Antitumor activity against mouse B16 cells allografted in B6D2F1 mouse assessed as increase in life span at 1.67 mg/kg/day, ip administered on day 5, 9 and 13 measured for 56 days relative to untreated control; format: functional; conditions: route intraperitoneal; outline: as §1
[25] = Antitumor activity against mouse Ridgeway osteogenic sarcoma cells allografted in mouse at 0.1 to 0.2 mg/kg/day, ip; format: functional; conditions: route intraperitoneal
Outline: (§3)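 Sulfate salts given ip on days 1-9 against ROS and GLS in mice; tumor growth scored as percent inhibition versus controls (+++ = 75-100%, ++ = 50-75%, ± = under 25%).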

[26] = Antitumor activity against mouse Gardner lymphosarcoma cell allografted in mouse at 0.1 to 0.2 mg/kg/day, ip; format: functional; conditions: route intraperitoneal; outline: as §3
[27] = Acute toxicity in ip dosed mouse; format: organism-based; conditions: in vivo
P388 [28] = assay: Antitumor activity against mouse P388 cells allografted in mouse assessed as survival at 1.8 mg/kg/day after 1 day; format: functional, organism-based
Outline: (§4)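 P388 ascites implanted ip in mice; sulfate salts dosed either daily or as a single dose on day 1, 10 animals per group. Survivors per total were recorded, median life span was calculated using all deaths and survivors, and percent increase of life span was reported.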

[29] = Antitumor activity against mouse P1534(J) cells allografted in mouse assessed as tumor growth inhibition at 0.25 mg/kg/day, ip administered from day 1 to day 9 relative to unreated control; format: functional; conditions: P1534J, route intraperitoneal, read-out: TGI
Outline: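 P1534(J) leukemia implanted subcutaneously in mice; sulfate salts given ip on days 1-9. Read-out is percent inhibition of tumor growth versus untreated controls.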

[30] = Toxicity in ip dosed mouse allografted with mouse P1534(J) cells administered from day 1 to day 9; format: organism-based; conditions: in vivo, read-out: MNTD
Outline: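 P1534(J) leukemia implanted subcutaneously in mice. Sulfate salts given ip daily on days 1-9. Read-out was percent inhibition of tumor growth relative to untreated controls. The highest nontoxic dose was recorded.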

P388 [31] = assay: Antitumor activity against mouse P388 cells allografted in mouse assessed as survival at 1.2 mg/kg/day after 1 day; format: functional, organism-based; outline: as §4
B16 [32] = assay: Antitumor activity against mouse B16 cells allografted in B6D2F1 mouse assessed as increase in life span at 1 mg/kg/day, ip administered on day 5, 9 and 13 measured for 56 days relative to untreated control; format: functional; conditions: route intraperitoneal; outline: as §1
B16 [33] = assay: Antitumor activity against mouse B16 cells allografted in B6D2F1 mouse assessed as increase in life span at 0.60 mg/kg/day, ip administered on day 5, 9 and 13 measured for 56 days relative to untreated control; format: functional; conditions: route intraperitoneal; outline: as §1
B16 [34] = assay: Antitumor activity against mouse B16 cells allografted in B6D2F1 mouse assessed as increase in life span at 0.36 mg/kg/day, ip administered on day 5, 9 and 13 measured for 56 days relative to untreated control; format: functional; conditions: route intraperitoneal; outline: as §1
B16 [35] = assay: Antitumor activity against mouse B16 cells allografted in B6D2F1 mouse assessed as increase in life span at 0.216 mg/kg/day, ip administered on day 5, 9 and 13 measured for 56 days relative to untreated control; format: functional; conditions: route intraperitoneal; outline: as §1
[36] = Acute toxicity in rat; format: organism-based; conditions: in vivo
Gallus gallus = assay: Neurotoxicity in iv dosed chicken assessed as neuromuscular disturbance by measuring loss of balance; format: organism-based; conditions: in vivo
Rhesus monkey [37] = assay: Neurotoxicity in iv dosed monkey assessed as peripheral neuropathy; format: toxicity, organism-based, Macaca mulatta; conditions: in vivo
P388 [38] = assay: Antitumor activity against mouse P388 cells allografted in mouse assessed as survival at 0.22 mg/kg/day administered from day 1 to day 9; format: functional, organism-based; outline: as §4
Rhesus monkey [39] = assay: Neurotoxicity in iv dosed monkey assessed as peripheral neuropathy; conditions: in vivo

CC[C@]1(O)C[C@H]2CN(CCc3c([nH]c4ccccc34)[C@@](C(=O)OC)(c3cc4c(cc3OC)N(C=O)[C@H]3[C@@](O)(C(=O)OC)[C@H](OC(C)=O)[C@]5(CC)C=CCN6CC[C@]43[C@@H]65)C2)C1.O=S(=O)(O)O [VINCRISTINE SULFATE] gave an MST (B16 [1]) of 30.5 days, an MST (B16 [2]) of 32.5 days and an MST (B16 [3]) of 35 days. For the same molecule, the ILS at 0.33 mg/kg/day (P388 [4]) was 181%, the ILS at 0.22 mg/kg/day (P388 [5]) was 131% and the ILS at 4 mg/kg/day (P388 [6]) was 118%. The ILS at 2.7 mg/kg/day (P388 [7]) was 100%, the ILS at 1.8 mg/kg/day (P388 [8]) was 81% and the ILS at 1.2 mg/kg/day (P388 [9]) was 68%. The MTD [10] was 0.33 mg/kg/day, the MTD at 24 h [11] was 4 mg/kg/day and the MST (B16 [12]) was 26 days. For the same molecule, the MST (B16 [13]) was 24 days, the ILS at 1.67 mg/kg/day (B16 [14]) was 75% and the ILS at 1 mg/kg/day (B16 [15]) was 62%. For the same molecule, the ILS at 0.6 mg/kg/day (B16 [16]) was 52%, the ILS at 0.36 mg/kg/day (B16 [17]) was 30% and the ILS at 0.216 mg/kg/day (B16 [18]) was 20%. The MST (B16 [19]) was 26 days, the MST (B16 [20]) was 29.5 days and the MST (B16 [21]) was 24.5 days. For the same molecule, the MST (B16 [22]) was 24 days, the MST (B16 [23]) was 24.5 days and the ILS at 1.67 mg/kg/day (B16 [24]) was 30%. For the same molecule, the TGI [25] was 75%, the TGI [26] was 75% and the LD50 [27] was 2.1 mg/kg. The Activity (P388 [28]) was “inactive”, the inhibition in vivo at 0.25 mg/kg/day [29] was 77% and the MTD [30] was 0.25 mg/kg/day. For the same molecule, the Activity (P388 [31]) was “inactive”, the ILS at 1 mg/kg/day (B16 [32]) was 48% and the ILS at 0.6 mg/kg/day (B16 [33]) was 22%. For the same molecule, the ILS at 0.36 mg/kg/day (B16 [34]) was 20%, the ILS at 0.216 mg/kg/day (B16 [35]) was 22% and the LD50 [36] was 1 mg/kg. For the same molecule, the Activity (Gallus gallus) was “Toxic”, the Activity (Rhesus monkey [37]) was “Toxic” and the Activity (P388 [38]) was “inactive”. The Activity (Rhesus monkey [39]) was “Toxic”.
